Here are results for 20 molecules from ChEMBL document CHEMBL3804789, “5-Ene-4-thiazolidinones induce apoptosis in mammalian leukemia cells” (Eur J Med Chem, 2016).

What all share (assay type): functional, cell-based
Test [1] is described as follows: Antiproliferative activity against human HL60 cells after 72 hrs by MTT assay. Conditions: HL-60, 72 h. The procedure, abridged: (§1)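 MTT viability after 72 h continuous exposure. Cells seeded 24 h beforehand at 2,000/well (adherent) or 10,000/well (suspension), then given 0, 0.01, 0.1, 0.5, 1.0 or 10.0 μM compound diluted from 10 mM DMSO stock into RPMI or DMEM with 10% FBS, 37°C, 5% CO2. IC50 taken as concentration killing 50% of cells versus untreated culture.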

The nature of test [2]: Antiproliferative activity against human SKOV3 cells after 72 hrs by MTT assay. The settings on record: SK-OV-3, 72 h. In outline:
as §1

Test [3] can be described thus: Antiproliferative activity against human HL60/ADR cells after 72 hrs by MTT assay. The procedure, abridged: as §1

For `CC(=O)Oc1cccc(N2C(=O)/C(=C/N3N=C(c4ccc5ccccc5c4)CC3c3ccc(Cl)cc3)SC2=S)c1` (stereo unspecified), the IC50 – broadly, the concentration needed to halve the response being measured – in test [1] turned out to be 1.02 µM; in test [2] it was 2.39 µM.
With `O=C1/C(=C/N2N=C(c3ccc4ccccc4c3)CC2c2ccccc2O)SC(=S)N1c1cccnc1` (stereo unspecified), the IC50 in test [1] turned out to be 4.06 µM; in test [2], 5.59 µM.
Turning to `O=C1NC(=S)S/C1=C\N1N=C(c2ccc3ccccc3c2)CC1c1ccc(Cl)cc1` (stereo unspecified), the results for the IC50 in test [1] and in test [2] were 0.4 µM and 0.163 µM, respectively.
As to `COc1ccc(C2CC(c3ccc4ccccc4c3)=NN2/C=C2\SC(=S)N(c3ccc(OC(C)=O)cc3)C2=O)cc1` (stereo unspecified), the IC50 is over 10 µM in test [1] and 1.1 µM in test [2].
`O=C1NC(=S)/C(=C/N2N=C(c3ccccc3)CC2c2ccccc2O)S1` (stereo unspecified): the values for the IC50 in test [1] and in test [2] were 0.99 µM and 7.87 µM, respectively.
On to `CC(=O)Oc1ccc(N2C(=O)/C(=C/N3N=C(c4ccc5ccccc5c4)CC3c3ccc(Cl)cc3)SC2=S)cc1` (stereo unspecified), for which the IC50 in test [1] was 1.8 µM; in test [2], over 10 µM.
Regarding `O=C1/C(=C/N2N=C(c3ccccc3)CC2c2ccccc2O)SC(=S)N1c1cccnc1` (stereo unspecified), the IC50 in test [1] was 0.72 µM; in test [2], over 10 µM.
Regarding `CC(=O)Oc1ccc(N2C(=O)/C(=C/N3N=C(c4ccccc4)CC3c3ccccc3O)SC2=S)cc1` (stereo unspecified), the IC50 in test [1] worked out at 9.4 µM; in test [2] it was 0.244 µM.
Take `CC(=O)Oc1ccc(N2C(=O)/C(=C/N3N=C(c4ccc5ccccc5c4)CC3c3ccccc3O)SC2=S)cc1` (stereo unspecified): the values for the IC50 in test [1] and in test [2] were 0.5 µM and over 10 µM, respectively.
Turning to `CCOC(=O)CCN1C(=O)/C(=C/N2N=C(c3ccccc3)CC2c2ccccc2O)SC1=S` (stereo unspecified), the IC50 in test [1] and in test [2] was over 10 µM throughout.
With `O=C1NC(=S)/C(=C/N2N=C(c3ccc4ccccc4c3)CC2c2ccc(Cl)cc2)S1` (stereo unspecified), the results for the IC50 in test [1] and in test [2] were 0.156 µM and over 10 µM, respectively.
Take `CCN1C(=O)/C(=C/N2N=C(c3ccccc3)CC2c2ccccc2O)SC1=S` (stereo unspecified): the IC50 in test [1] and in test [2] was over 10 µM each time.
For the molecule `CC(=O)Oc1ccc(N2C(=O)/C(=C/N3N=C(c4ccc(Cl)cc4)CC3c3ccc(Cl)cc3)SC2=S)cc1` (stereo unspecified), the IC50 in test [1] and in test [2] was over 10 µM each time.
Consider `CC(=O)Oc1cccc(N2C(=O)/C(=C/N3N=C(c4ccccc4)CC3c3ccc(N(C)C)cc3)SC2=S)c1` (stereo unspecified), for which the figures for the IC50 in test [1] and in test [2] were 0.1 µM and over 10 µM, respectively.
Regarding `CN1C(=O)/C(=C/N2N=C(c3ccccc3)CC2c2ccccc2O)SC1=S` (stereo unspecified), the values for the IC50 in test [1] and in test [2] were 2.88 µM and 0.341 µM, respectively.
On to `O=C1/C(=C/N2N=C(c3ccccc3)CC2c2ccccc2O)SC(=S)N1c1cccc(C(F)(F)F)c1` (stereo unspecified), for which the half-maximal inhibitory concentration (IC50) in test [1] and in test [2] was over 10 µM each time.
On to `CN(C)c1ccc(C2CC(c3ccccc3)=NN2/C=C2\SC(=S)NC2=O)cc1` (stereo unspecified), for which the IC50 in test [1] and in test [2] was over 10 µM throughout.
In the case of `CN1C(=O)/C(=C/N2N=C(c3ccc4ccccc4c3)CC2c2ccccc2O)SC1=S` (stereo unspecified), the IC50 in test [1] and in test [2] was over 10 µM each time.
As for `O=C1NC(=S)S/C1=C\N1N=C(c2ccc(Cl)cc2)CC1c1ccc(Cl)cc1` (stereo unspecified), the IC50 in test [1] is over 10 µM; in test [2], 9.14 µM.
As to `COc1cccc2c1C(=O)c1c(O)c3c(c(O)c1C2=O)C[C@@](O)(C(=O)CO)C[C@@H]3O[C@H]1C[C@H](N)[C@H](O)[C@H](C)O1` [DOXORUBICIN], the IC50 amounted to 0.051 µM in test [1], 0.073 µM in test [2] and 8.8 µM in test [3].
